Laboratory results: ChEMBL document CHEMBL1128354, “Fluorenylalkanoic and benzoic acids as novel inhibitors of cell adhesion processes in leukocytes” (J Med Chem, 1995)

Tests used:
[1] = species on record: Homo sapiens; assay: In vitro ability to inhibit the adhesion of neutrophil activated by tumor necrosis factor (alpha-TNF) to serum-coated plastic wells.; assay type: functional, organism-based
Method in brief: (§1)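 Human blood PMN, isolated and RBC-lysed, at 4×10^6/mL were preincubated with compound (from 100× DMSO stocks) for 10 min at 37 °C in wells coated with 10% pooled human serum. TNF-α was then added to 0.6 nM and adherence run for 20 min. Adherent cells quantitated by BCA protein assay. Seven dilutions in duplicate gave IC50, averaged over at least three experiments ± SEM.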

[2] = (§2) LD50 value for polymorphonuclear granulocytes was determined; assay type: ADME; details: human, read-out: LD50 (the source's name)
Method in brief: (§3)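 Viability read-out for LD50: human PMN (isolated from heparinised blood of unmedicated volunteers) or endothelial cell suspension in phenol red-free medium, with compound, incubated in serum-coated wells for 30 min at 37 °C. Calcein AM (added as 2 μM solution in HBSS++) for a further 30 min. Fluorescence read at ex/em 485/535 nm from live-cell esterase cleavage.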

[3] = LD50 value for endothelial cells was determined; assay type: ADME, cell-based, Endothelial cell; details: human, read-out: LD50 (the source's name); method in brief: as §3
[4] = In vitro ability to inhibit adherence of activated polymorphonuclear granulocytes to endothelial cells using IFN gamma-(HUVEC) assay was determined; details: Homo sapiens
[5] = species on record: Homo sapiens; assay: In vitro ability to inhibit the adhesion of neutrophil activated by platelet activating factor (PAF) to serum-coated plastic wells was determined; assay type: functional
Method in brief: as §1, with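 “PAF” for “TNF-α”, “1 μM” for “0.6 nM”, “10” for “20”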

[6] = as §2; assay type: functional; details: Homo sapiens; read-out: LD50 (the source's name); method in brief: as §3

| Structure (SMILES) | IC50 [1] [µM] | further results |
| --- | --- | --- |
| O=C(O)c1ccc(CC2c3ccccc3-c3ccccc32)cc1 | 27.6 | CC50 [2]: 306 µM; CC50 [3]: > 1000 µM; IC50 [4]: 91.2 µM; IC50 [5]: 17.8 µM |
| O=C(O)c1ccc(OCCCCC2c3ccccc3-c3ccccc32)cc1 | 7.53 | CC50 [2]: 113 µM; CC50 [3]: > 1000 µM; IC50 [4]: 19.8 µM; IC50 [5]: 5.2 µM |
| O=C(O)c1ccccc1OCCCCCC1c2ccccc2-c2ccccc21 | 15.8 |  |
| O=C(Nc1ccccc1C(=O)O)OC1c2ccccc2-c2ccccc21 | 19 |  |
| O=C(O)c1cccc(OCCCCC2c3ccccc3-c3ccccc32)c1 | 6.6 |  |
| O=C(O)c1cccc(OCCCC2c3ccccc3-c3ccccc32)c1 | 13.8 |  |
| O=C(O)CCCC1c2ccccc2-c2ccccc21 | 97 |  |
| O=C(Nc1ccc(C(=O)O)cc1)OCC1c2ccccc2-c2ccccc21 | > 500 |  |
| O=C(O)c1ccccc1OCCCC1c2ccccc2-c2ccccc21 | 55.4 |  |
| O=C(Nc1ccc(C(=O)O)cc1)OC1c2ccccc2-c2ccccc21 | 30 |  |
| O=C(O)c1ccc(OCCCCCC2c3ccccc3-c3ccccc32)cc1 | 7.13 | CC50 [2]: 295 µM; CC50 [3]: > 1000 µM; IC50 [4]: 48.2 µM; IC50 [5]: 11.7 µM |
| O=C(O)c1ccccc1OCCC1c2ccccc2-c2ccccc21 | 73.3 |  |
| O=C(Nc1ccc(C(=O)O)cc1)OCCC1c2ccccc2-c2ccccc21 | 30 |  |
| O=C(O)c1ccc(OCCCC2c3ccccc3-c3ccccc32)cc1 | 15.6 | CC50 [2]: 281 µM; CC50 [3]: > 1000 µM; IC50 [4]: 23.2 µM; IC50 [5]: 36.4 µM |
| O=C(O)c1cccc(OCCCCCC2c3ccccc3-c3ccccc32)c1 | 5.23 |  |
| O=C(O)CCCCC1c2ccccc2-c2ccccc21 | 87 |  |
| O=C(N[C@@H](Cc1ccccc1)C(=O)O)OCC1c2ccccc2-c2ccccc21 | 58 |  |

| Structure (SMILES) | IC50 [1] [µM] | further results |
| --- | --- | --- |
| O=C(O)C1c2ccccc2-c2ccccc21 | > 200 |  |
| O=C(O)c1cccc(OCCC2c3ccccc3-c3ccccc32)c1 | 31 |  |
| O=C(O)CC1c2ccccc2-c2ccccc21 | > 200 |  |
| O=C(O)C(CCCCC1c2ccccc2-c2ccccc21)Cc1ccccc1 (stereo unspecified) | 6 | CC50 [2]: 79 µM; CC50 [3]: 72 µM; IC50 [4]: 10.2 µM |
| O=C(O)c1ccc(OCCCCC2c3cc(Cl)ccc3-c3ccc(Cl)cc32)cc1 | 8.1 |  |
| CC(C)C[C@H](NC(=O)OCC1c2ccccc2-c2ccccc21)C(=O)O | 78 |  |
| O=C(O)CCCCCC1c2ccccc2-c2ccccc21 | 55.2 |  |
| O=C(O)CCC1c2ccccc2-c2ccccc21 | > 200 |  |
| O=C(Nc1ccc(C(=O)O)cc1)OCCC1c2cc(Cl)ccc2-c2ccc(Cl)cc21 | 9.8 | CC50 [6]: 62.5 µM; CC50 [3]: 82.3 µM; IC50 [4]: 26.1 µM; IC50 [5]: 17.8 µM |
| Cc1ccc2c(c1)C(COC(=O)N[C@@H](CC(C)C)C(=O)O)c1cc(C)ccc1-2 | 41.7 | CC50 [2]: 343 µM; CC50 [3]: 354 µM; IC50 [4]: 117 µM; IC50 [5]: 31.7 µM |
| O=C(O)c1ccc(C2c3ccccc3-c3ccccc32)cc1 | 81.6 |  |
| O=C(O)c1ccc(OCCC2c3ccccc3-c3ccccc32)cc1 | 14 |  |
| CC(C)(C)c1ccc2c(c1)C(Cc1ccc(C(=O)O)cc1)c1cc(C(C)(C)C)ccc1-2 | > 200 |  |
| CC(C)(C)c1ccc2c(c1)C(CCCCOc1ccc(C(=O)O)cc1)c1cc(C(C)(C)C)ccc1-2 | 8 |  |
| O=C(O)CCCCCCCC1c2ccccc2-c2ccccc21 | 32.2 |  |
| O=C(O)c1ccc(CC2c3cc(Cl)ccc3-c3ccc(Cl)cc32)cc1 | 29.1 |  |
| O=C(O)CCCCCCCCCC1c2ccccc2-c2ccccc21 | 11.6 |  |
